From ChEMBL document CHEMBL4354869, “pH-Dependent Grafting of Cancer Cells with Antigenic Epitopes Promotes Selective Antibody-Mediated Cytotoxicity” (J Med Chem, 2020)
The source made the active and inactive calls. The calls are words filed in the database; no cut-off is given here.

Columns and labels:
[1] = test system: MDA-MB-231; test: (§1) Induction of antibody dependent cytotoxicity against human MDA-MB-231 cells assessed as induction of cell lysis at > 1 uM incubated for 5 mins at pH 6 to 7.4 followed by compound washout prior to anti-FITC antibody addition for 30 mins and subsequent human haNK cell addition at 5:1 effector to target ratio measured after 4 hrs by LDH release assay; format: functional, cell-based
Summary of the method: (§2)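 150000 target cells (MDA-MB-231; also LnCap, SK-OV-3 with haNK) treated with conjugate 5 min at 37 °C, pH 7.4 or 6.0, washed, 25 μg/mL anti-FITC rabbit polyclonal 30 min 4 °C, then 4 h at 37 °C with PBMCs at 50:1 (RPMI) or haNK at 5:1 (MEMα). LDH release; % lysis relative to antibody-only pH 7.4 cells; mean ± SEM, n = 3–12.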

[2] = test system: Lipid bilayer; test: Binding affinity to POPC large unilamellar vesicle at 1:300 ratio measured after 30 mins at pH 5 to 7.4 by tryptophan fluorescence spectroscopic analysis
Summary of the method: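 Peptide (7 μM final, from 20 μM stock in 5 mM sodium phosphate pH 8.0) with extruded 100 nm POPC LUVs at 1:300; pH set with HCl, 30 min RT before tryptophan emission spectra were recorded.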

[3] = test system: MDA-MB-231; test: Induction of opsonization in human MDA-MB-231 cells assessed as increase in recruitment of anti-FITC antibody to cell surface at 1 uM measured after 5 mins at pH 6 to 7.4 by Alexa Fluor 647 conjugated anti-FITC antibody based immunofluorescence microscopic analysis; format: functional
Summary of the method: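 Adherent MDA-MB-231 on poly-L-lysine coverslips given 1 μM conjugate for 5 min, 37 °C, pH 7.4 or 6.0, methanol-fixed, then Alexa Fluor 647 anti-FITC rabbit polyclonal at 30 μg/mL for 1 h at 37 °C, Hoechst nuclear stain; fluorescence microscopy, 20× objective.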

[4] = test system: MDA-MB-231; test: Induction of opsonization in human MDA-MB-231 cells assessed as increase in recruitment of anti-FITC antibody to cell surface at 1 uM measured after 5 to 10 mins at pH 6 by Alexa Fluor 647 conjugated anti-FITC antibody based flow cytometry relative to pH 7.4; format: functional
Summary of the method: (§3)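 Cells in suspension (350000 MDA-MB-231) given 1 μM pH-adjusted conjugate for 5 or 10 min at 37 °C, pH 7.4 or 6.0, washed, then Alexa Fluor 647 anti-FITC mouse mAb in PBS/10% FBS 30 min at 4 °C, PFA-fixed. Flow cytometry, ≥3000 events; fold over pH 7.4 antibody-only cells; mean ± SEM, n = 3.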

[5] = test system: MDA-MB-231; test: as §1, with “as” for “as induction of”, “0.1” for “> 1”, “6” for “6 to 7.4”, “PBMC” for “haNK cell”, “50:1” for “5:1”, “assay relative to control” for “assay”; format: functional; summary of the method: as §2
[6] = test system: MDA-MB-231; test: as §1, with “up to” for “at >”; format: functional, cell-based; summary of the method: as §2
[7] = test system: SK-OV-3; test: as §1, with “SKOV3” for “MDA-MB-231”, “at” for “at >”; format: functional, cell-based; summary of the method: as §2
[8] = test system: LNCaP; test: as §1, with “LNCAP” for “MDA-MB-231”, “at” for “at >”; format: functional, cell-based; summary of the method: as §2
[9] = test system: MDA-MB-231; test: Induction of opsonization in human MDA-MB-231 cells assessed as increase in recruitment of anti-FITC antibody to cell surface at 1 uM measured after 5 to 10 mins at pH 6 to 7.4 by Alexa Fluor 647 conjugated anti-FITC antibody based flow cytometry; format: functional; summary of the method: as §3
[10] = test system: MDA-MB-231; test: as §1, with “increase in” for “induction of”, “0.1” for “> 1”, “6” for “6 to 7.4”, “PBMC” for “haNK cell”, “50:1” for “5:1”, “assay relative to pH 7.4” for “assay”; format: functional; summary of the method: as §2
[11] = test system: MDA-MB-231; test: as §1, with “as” for “as induction of”, “> 0.1” for “> 1”, “6” for “6 to 7.4”, “human PBMC” for “human haNK cell”, “at 50:1” for “at 5:1”; format: functional, cell-based; summary of the method: as §2

Activity [2]: Active
Compound: CC[C@H](C)[C@H](NC(=O)[C@@H]1CCCN1C(=O)[C@H](CC(N)=O)NC(=O)[C@H](CCC(N)=O)NC(=O)[C@H](CCC(=O)O)NC(=O)[C@H](CSC1CC(=O)N(CCC(=O)NOCCOCCOCCOCCOCCOCCOCCOCCOCCOCCOCCOCCC(=O)NCCCNC(=O)c2ccc(-c3c4ccc(=O)cc-4oc4cc(O)ccc34)c(C(=O)O)c2)C1=O)NCC(N)=O)C(=O)N[C@@H](Cc1ccc(O)cc1)C(=O)N[C@@H](Cc1c[nH]c2ccccc12)C(=O)N[C@@H](C)C(=O)N[C@@H](CCCNC(=N)N)C(=O)N[C@@H](Cc1ccc(O)cc1)C(=O)N[C@@H](C)C(=O)N[C@@H](CC(=O)O)C(=O)N[C@@H](Cc1c[nH]c2ccccc12)C(=O)N[C@@H](CC(C)C)C(=O)N[C@@H](Cc1ccccc1)C(=O)N[C@H](C(=O)N[C@H](C(=O)N1CCC[C@H]1C(=O)N[C@@H](CC(C)C)C(=O)N[C@@H](CC(C)C)C(=O)N[C@@H](CC(C)C)C(=O)N[C@@H](CC(C)C)C(=O)N[C@@H](CC(=O)O)C(=O)N[C@@H](CC(C)C)C(=O)N[C@@H](C)C(=O)N[C@@H](CC(C)C)C(=O)N[C@@H](CC(C)C)C(=O)N[C@H](C(=O)N[C@@H](CC(=O)O)C(=O)N[C@@H](C)C(=O)N[C@@H](CC(=O)O)C(=O)N[C@@H](CCC(=O)O)C(=O)NCC(=O)N[C@H](C(=O)NCC(N)=O)[C@@H](C)O)C(C)C)[C@@H](C)O)[C@@H](C)O (stereo partly specified)
Activity [1]: inactive
Activity [3]: Active
fold change (FC) [4]: 5.4
Activity [5]: 40%
Activity [6]: Active
Activity [7]: Active
Activity [8]: Active
Activity [9]: Active
fold change (FC) [10]: 2
Activity [11]: inactive
